In ChEMBL document CHEMBL1131007, “5-Fluoro-2-methyl-N-[4-(5H-pyrrolo[2,1-c]-[1, 4]benzodiazepin-10(11H)-ylcarbonyl)-3-chlorophenyl]benzamide (VPA-985): an orally active arginine vasopressin antagonist with selectivity for V2 receptors” (J Med Chem, 1998):

Legend:
[1] = biological target: Vasopressin receptor (Rattus norvegicus) (UniProt P48974+P30560+Q00788); experiment: Relative affinity for rat vasopressin receptors V1a and V2; format: protein assay
Vasopressin V2 receptor [2] = biological target: Vasopressin V2 receptor (Rattus norvegicus, UniProt Q00788); experiment: Displacement of [3H]AVP from vasopressin V2 receptor of rat kidney medulla.
Vasopressin V2 receptor (Rattus norvegicus, UniProt Q00788), sequence (Q00788 whole entry): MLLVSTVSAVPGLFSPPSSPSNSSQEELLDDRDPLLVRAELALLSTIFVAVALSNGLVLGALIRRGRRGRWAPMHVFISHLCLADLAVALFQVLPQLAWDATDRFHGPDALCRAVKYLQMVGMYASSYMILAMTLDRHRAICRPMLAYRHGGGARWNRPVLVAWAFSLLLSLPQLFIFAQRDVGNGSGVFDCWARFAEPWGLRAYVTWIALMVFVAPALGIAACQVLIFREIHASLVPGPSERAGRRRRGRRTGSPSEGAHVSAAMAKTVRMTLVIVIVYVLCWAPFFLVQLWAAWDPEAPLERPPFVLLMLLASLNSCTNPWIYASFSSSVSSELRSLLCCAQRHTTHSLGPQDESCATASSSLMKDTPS

Homo sapiens = organism: Homo sapiens; experiment: Relative affinity for human vasopressin receptors V1a and V2
In short: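 Ratio from IC50 values: V1a by displacement of 3H-AVP or 3H-[d(CH2)5 1Tyr(Me)2,Arg8]-AVP from human platelet membranes; V2 by displacement of 3H-AVP from membranes of murine fibroblast LV2 cells expressing human V2 receptors.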

Vasopressin V2 receptor [3] = biological target: Vasopressin V2 receptor (Homo sapiens, UniProt P30518); experiment: Displacement of [3H]AVP from human V2 receptor expressed in murine fibroblast cell line (LV2) membranes; format: cell-based
Vasopressin V2 receptor (Homo sapiens, UniProt P30518), sequence (P30518 whole entry): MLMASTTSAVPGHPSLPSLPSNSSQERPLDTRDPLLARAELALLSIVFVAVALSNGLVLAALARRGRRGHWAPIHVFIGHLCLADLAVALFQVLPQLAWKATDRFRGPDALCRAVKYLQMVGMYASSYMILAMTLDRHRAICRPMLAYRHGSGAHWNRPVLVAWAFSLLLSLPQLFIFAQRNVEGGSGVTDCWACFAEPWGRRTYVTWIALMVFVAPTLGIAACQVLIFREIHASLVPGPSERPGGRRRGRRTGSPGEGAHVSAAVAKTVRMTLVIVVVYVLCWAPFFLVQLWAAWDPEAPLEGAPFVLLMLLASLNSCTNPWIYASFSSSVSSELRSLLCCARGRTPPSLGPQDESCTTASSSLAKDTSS
In short: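 Membranes from murine fibroblast line LV2 expressing human V2 receptors; displacement of specific 3H-AVP binding. IC50 given as group mean ± SEM where two or three separate determinations were made.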

Vasopressin V1a receptor [4] = biological target: Vasopressin V1a receptor (Homo sapiens, UniProt P37288); experiment: Displacement of [3H]AVP from vasopressin receptor (V1a) from human platelet membranes.
Vasopressin V1a receptor (Homo sapiens, UniProt P37288), sequence (P37288 whole entry): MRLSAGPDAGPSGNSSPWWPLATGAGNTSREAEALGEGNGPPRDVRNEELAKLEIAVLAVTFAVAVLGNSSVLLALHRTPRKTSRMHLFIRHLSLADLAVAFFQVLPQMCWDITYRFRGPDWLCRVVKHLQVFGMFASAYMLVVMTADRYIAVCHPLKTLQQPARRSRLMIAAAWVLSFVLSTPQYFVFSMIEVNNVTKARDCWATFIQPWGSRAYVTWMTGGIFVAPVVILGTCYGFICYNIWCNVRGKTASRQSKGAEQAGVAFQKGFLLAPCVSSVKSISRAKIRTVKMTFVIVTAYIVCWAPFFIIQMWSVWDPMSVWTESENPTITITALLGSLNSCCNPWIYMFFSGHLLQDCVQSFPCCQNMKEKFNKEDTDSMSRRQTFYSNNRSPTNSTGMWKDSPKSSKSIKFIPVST
In short: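 Membranes from human platelets; displacement of specific binding of 3H-AVP or 3H-[d(CH2)5 1Tyr(Me)2,Arg8]-AVP at V1a sites. IC50 given as group mean ± SEM where two or three separate determinations were made.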

Rattus norvegicus [5] = experiment: Urine volume collected after 10 mg/kg of drug administration into 2 rats.; format: functional
In short: (§1)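 Conscious rats with water access before but not during the test. Given AVP 0.4 μg/kg ip in peanut oil, then deionized water 30 mL/kg by gavage 20 min later, then vehicle or compound 20 min after that. Vehicle was 20% DMSO in 2.5% preboiled starch. Urine volume over 4 h and osmolality measured.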

Rattus norvegicus [6] = experiment: Urine volume collected after 3 mg/kg of drug administration into 2 rats.
Rattus norvegicus [7] = experiment: Urinary osmolality from urine collected from rat at 3 mg/kg; format: functional
In short: (§2)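 Conscious rats with free access to water before and during the test, given compound in 20% DMSO in aqueous 2.5% preboiled starch (compound first dissolved in DMSO). Urine volume over 4 h and urinary osmolality (mOsm/kg) measured.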

Rattus norvegicus [8] = experiment: Urinary osmolality from urine collected from rat at 10 mg/kg; format: functional; in short: as §2
Vasopressin V1a receptor [9] = biological target: Vasopressin V1a receptor (Rattus norvegicus, UniProt P30560); experiment: Displacement of (Phe-3,4,5-H) Vasopressin from V1a receptor from rat liver membranes.; format: cell membranes, Membrane
Vasopressin V1a receptor (Rattus norvegicus, UniProt P30560), sequence (P30560 whole entry): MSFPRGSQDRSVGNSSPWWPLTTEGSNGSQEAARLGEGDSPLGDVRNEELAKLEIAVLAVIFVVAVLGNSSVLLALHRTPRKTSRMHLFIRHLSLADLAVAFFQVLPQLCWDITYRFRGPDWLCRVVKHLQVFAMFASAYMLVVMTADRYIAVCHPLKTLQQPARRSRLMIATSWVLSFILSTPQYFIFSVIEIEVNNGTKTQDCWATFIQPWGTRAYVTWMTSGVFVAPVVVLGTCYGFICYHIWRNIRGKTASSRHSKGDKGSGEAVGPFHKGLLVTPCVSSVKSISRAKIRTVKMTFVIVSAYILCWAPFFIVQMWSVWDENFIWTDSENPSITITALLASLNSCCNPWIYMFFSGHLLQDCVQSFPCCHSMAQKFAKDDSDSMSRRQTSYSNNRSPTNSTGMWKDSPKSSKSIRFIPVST

Rattus norvegicus [10] = experiment: Urinary osmolality from urine collected from rat at 1 mg/kg; format: functional; in short: as §2
Rattus norvegicus [11] = experiment: Urine volume collected after 1 mg/kg of drug administration into 6 rats; format: functional; in short: as §2
Rattus norvegicus [12] = experiment: Urine volume collected after 10 mg/kg of drug administration into 6 rats.; format: functional; in short: as §1
Rattus norvegicus [13] = experiment: Urine volume collected after 3 mg/kg of drug administration into 15 rats; format: functional; in short: as §2
Rattus norvegicus [14] = experiment: Urine volume collected after 3 mg/kg of drug administration into 10 rat; format: functional; in short: as §1
Rattus norvegicus [15] = experiment: Urinary osmolality from urine collected from rat at 1 mg/kg in second experiment; format: functional; in short: as §1
Rattus norvegicus [16] = experiment: Urinary osmolality from urine collected from rat at 10 mg/kg in second experiment; format: functional; in short: as §1
Rattus norvegicus [17] = experiment: Urinary osmolality from urine collected from rat at 3 mg/kg in second experiment; format: functional; in short: as §1
Rattus norvegicus [18] = experiment: Urine volume collected after 1 mg/kg of drug administration into 8 rats. (Conscious rats free access to water before but not during the experiment).; format: functional; in short: as §1
Rattus norvegicus [19] = experiment: Urine volume collected after 10 mg/kg of drug administration into 13 rats. (Conscious rats free access to water before and after during the experiment); format: functional; in short: as §2
Rattus norvegicus [20] = experiment: Urinary osmolality from urine collected from rat at 10 mg/kg
Rattus norvegicus [21] = experiment: Urine volume collected after 10 mg/kg of drug administration into 3 rats.; format: functional; in short: as §1
Rattus norvegicus [22] = experiment: Urine volume collected after 10 mg/kg of drug administration into 4 rats.; format: functional; in short: as §1

SMILES | Selectivity [1] | Selectivity (Homo sapiens) | IC50 (Vasopressin V2 receptor [3]) | IC50 (Vasopressin V1a receptor [4]) | also measured
Cc1ccccc1C(=O)Nc1ccc(C(=O)N2Cc3cccn3Cc3ccccc32)cc1 | 9 | – | – | – | IC50 (Vasopressin V2 receptor [2]): 4.1 nM
O=C(Nc1ccc(C(=O)N2Cc3cccn3Cc3ccccc32)cc1)c1ccccc1C(F)(F)F | 3 | – | – | – | IC50 (Vasopressin V2 receptor [2]): 10.2 nM
Cc1ccccc1C(=O)Nc1ccc(C(=O)N2CCCC(N(C)C)c3ccccc32)cc1 (stereo unspecified) [MOZAVAPTAN] | – | – | – | – | Urine volume (Rattus norvegicus [5]): 23 ml 4hr-1; Urine volume (Rattus norvegicus [6]): 10 ml 4hr-1; Osmolality (Rattus norvegicus [7]): 850 mOsmol kg-1; Osmolality (Rattus norvegicus [8]): 352 mOsmol kg-1
Cc1ccc(F)cc1C(=O)Nc1ccc(C(=O)N2Cc3cccn3Cc3ccccc32)c(C)c1 | – | 80 | 2.1 nM | 120 nM | –
Cc1ccc(F)cc1C(=O)Nc1ccc(C(=O)N2Cc3cccn3Cc3ccccc32)cc1 | – | – | 1.5 nM | 20 nM | –
Cc1c(F)cccc1C(=O)Nc1ccc(C(=O)N2Cc3cccn3Cc3ccccc32)cc1 | 7 | – | – | – | –
O=C(Nc1ccc(C(=O)N2Cc3cccn3Cc3ccccc32)c(Cl)c1)c1cccc(C(F)(F)F)c1F | – | 530 | 8.3 nM | 4400 nM | Urine volume (Rattus norvegicus [5]): 10 ml 4hr-1; Osmolality (Rattus norvegicus [8]): 635 mOsmol kg-1
COc1cc(C(=O)N2Cc3cccn3Cc3ccccc32)ccc1NC(=O)c1ccc(Cl)cc1Cl | – | 17 | – | – | –
O=C(Nc1ccc(C(=O)N2Cc3cccn3Cc3ccccc32)cc1)c1ccccc1Cl | 2 | – | – | – | IC50 (Vasopressin V2 receptor [2]): 4.6 nM
COc1ccccc1C(=O)Nc1ccc(C(=O)N2Cc3cccn3Cc3ccccc32)cc1 | 2 | – | – | – | –
Cc1cccc(C(=O)Nc2ccc(C(=O)N3Cc4cccn4Cc4ccccc43)c(Cl)c2)c1C | – | 860 | 0.5 nM | – | Osmolality (Rattus norvegicus [20]): 557 mOsmol kg-1
Cc1ccc(C)c(C(=O)Nc2ccc(C(=O)N3Cc4cccn4Cc4ccccc43)c(Cl)c2)c1 | – | 81 | 4.2 nM | – | –
O=C(Nc1ccc(C(=O)N2Cc3cccn3Cc3ccccc32)cc1)c1ccc(Cl)cc1Cl | 7 | 5 | 3.2 nM | 15 nM | IC50 (Vasopressin V2 receptor [2]): 3.1 nM
Cc1cccc(C(=O)Nc2ccc(C(=O)N3Cc4cccn4Cc4ccccc43)cc2)c1C | 6 | – | – | – | –
Cc1cc(C(=O)N2Cc3cccn3Cc3ccccc32)ccc1NC(=O)c1ccc(Cl)cc1Cl | 4 | – | – | – | IC50 (Vasopressin V1a receptor [9]): 33 nM; IC50 (Vasopressin V2 receptor [2]): 8 nM
O=C(Nc1ccc(C(=O)N2Cc3cccn3Cc3ccccc32)cc1)c1ccc(F)cc1Cl | – | 2 | – | 6.3 nM | –

More lines, main results first:

Selectivity [1] | Selectivity (Homo sapiens) | IC50 (Vasopressin V2 receptor [3]) | IC50 (Vasopressin V1a receptor [4]) | SMILES | also measured
12 | 59 | 1 nM | 59 nM | Cc1ccccc1C(=O)Nc1ccc(C(=O)N2Cc3cccn3Cc3ccccc32)c(Cl)c1 | –
– | 8 | 2 nM | – | COc1cc(NC(=O)c2cc(F)ccc2C)ccc1C(=O)N1Cc2cccn2Cc2ccccc21 | –
2 | – | – | – | COc1cc(Cl)ccc1C(=O)Nc1ccc(C(=O)N2Cc3cccn3Cc3ccccc32)cc1 | IC50 (Vasopressin V1a receptor [9]): 33 nM; IC50 (Vasopressin V2 receptor [2]): 16 nM
– | 53 | 0.7 nM | 37 nM | O=C(Nc1ccc(C(=O)N2Cc3cccn3Cc3ccccc32)c(Cl)c1)c1ccc(F)cc1Cl | –
148 | 192 | 1.2 nM | 230 nM | Cc1ccc(F)cc1C(=O)Nc1ccc(C(=O)N2Cc3cccn3Cc3ccccc32)c(Cl)c1 [LIXIVAPTAN] | Osmolality (Rattus norvegicus [10]): 393 mOsmol kg-1; Urine volume (Rattus norvegicus [11]): 24 ml 4hr-1; IC50 (Vasopressin V1a receptor [9]): 340 nM; Urine volume (Rattus norvegicus [12]): 37 ml 4hr-1; Urine volume (Rattus norvegicus [13]): 38 ml 4hr-1; Urine volume (Rattus norvegicus [14]): 30 ml 4hr-1; Osmolality (Rattus norvegicus [15]): 629 mOsmol kg-1; Osmolality (Rattus norvegicus [16]): 302 mOsmol kg-1; Osmolality (Rattus norvegicus [17]): 366 mOsmol kg-1; Urine volume (Rattus norvegicus [18]): 14 ml 4hr-1; Osmolality (Rattus norvegicus [7]): 222 mOsmol kg-1; Urine volume (Rattus norvegicus [19]): 43 ml 4hr-1; Osmolality (Rattus norvegicus [8]): 188 mOsmol kg-1
– | 284 | 1.9 nM | 540 nM | Cc1c(F)cccc1C(=O)Nc1ccc(C(=O)N2Cc3cccn3Cc3ccccc32)c(Cl)c1 | Osmolality (Rattus norvegicus [20]): 473 mOsmol kg-1; Urine volume (Rattus norvegicus [21]): 17 ml 4hr-1
5 | 320 | 2 nM | 640 nM | O=C(Nc1ccc(C(=O)N2Cc3cccn3Cc3ccccc32)c(Cl)c1)c1ccc(Cl)cc1Cl | Osmolality (Rattus norvegicus [20]): 507 mOsmol kg-1; Urine volume (Rattus norvegicus [22]): 14 ml 4hr-1
– | 6 | – | 25 nM | Cc1ccc(F)cc1C(=O)Nc1ccc(C(=O)N2Cc3cccn3Cc3ccccc32)cc1Cl | –
